Test results as given in ChEMBL document CHEMBL3112487, “Synthesis and antifungal activity of ASP9726, a novel echinocandin with potent Aspergillus hyphal growth inhibition” (2014).
In brackets after ≈: the same amount, converted by molar mass. Activity calls are given as the source filed them. No cut-off for these calls is given here.

How the values were obtained:
[1] = tested on: Aspergillus fumigatus; test: Antifungal activity against Aspergillus fumigatus 20024 in human serum assessed as hyphal growth inhibition after 48 hrs by microscopic analysis; type: functional; conditions: Aspergillus fumigatus, 20024, Serum
Method in brief: (§1)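 Susceptibility testing followed CLSI M27-A3 or M38-A2 standards, using human serum as the growth medium. Fungi were exposed to drug and incubated at 37 °C under 5% CO2 for 48 h.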

[2] = tested on: Aspergillus fumigatus; test: Antifungal activity against Aspergillus fumigatus 20030 in ICR mouse invasive pulmonary aspergillosis model assessed as survival rate at 3 mg/kg, iv qd administered for 10 days measured on day 11 relative to control; type: functional
[3] = tested on: Aspergillus fumigatus; test: Antifungal activity against Aspergillus fumigatus 20024 in human serum assessed as formation of small, rounded and compact microcolonies with severely stunted hypha at 4 fold MEC after 48 hrs by microscopic analysis; type: functional, organism-based
[4] = tested on: Aspergillus fumigatus; test: Antifungal activity against Aspergillus fumigatus 20030 in ICR mouse invasive pulmonary aspergillosis model assessed as survival rate at 1.5 mg/kg, iv qd administered for 10 days measured on day 11 relative to control; type: functional
[5] = tested on: Nakaseomyces glabratus; test: Antifungal activity against echinocandin-resistant Candida glabrata FP2307 in human serum assessed as hyphal growth inhibition after 48 hrs by microscopic analysis; type: functional; method in brief: as §1
[6] = tested on: Candida parapsilosis; test: Antifungal activity against Candida parapsilosis 20009 in human serum assessed as hyphal growth inhibition after 48 hrs by microscopic analysis; type: functional; conditions: Lodderomyces parapsilosis, 20009, Serum; method in brief: as §1
[7] = tested on: Candida albicans; test: Antifungal activity against Candida albicans 20015 in human serum assessed as hyphal growth inhibition after 48 hrs by microscopic analysis; type: functional; conditions: Candida albicans, 20015, Serum; method in brief: as §1
[8] = tested on: Aspergillus fumigatus; test: Antifungal activity against Aspergillus fumigatus 20024 in human serum assessed as formation of large microcolonies with elongated hypha in all direction at 4 fold MEC after 48 hrs by microscopic analysis; type: functional, organism-based

SMILES | MIC [1] | survival at 3 mg/kg [2] | Activity [3] | survival at 1.5 mg/kg [4] | MIC [5] | MIC [6] | MIC [7] | Activity [8]
COc1cc(C[C@@H](O)[C@@H]2NC(=O)[C@@H]3C[C@@H](O)CN3C(=O)[C@H]([C@@H](C)O)NC(=O)[C@@H](NC[C@H]3CC[C@H](c4nnc(-c5ccc(N6CCC(OC)(C7CCCCC7)CC6)cc5)s4)CC3)C[C@@H](O)CNC(=O)[C@@H]3[C@@H](O)[C@@H](C)CN3C(=O)[C@H]([C@H](O)CCNC(CO)CO)NC2=O)ccc1O | 0.25 µg/mL (≈ 0.185 µM) | 70% | Active | 40% | 2 µg/mL (≈ 1.48 µM) | 4 µg/mL (≈ 2.96 µM) | 0.25 µg/mL (≈ 0.185 µM) | –
CC[C@H](C)C[C@H](C)CCCCCCCCC(=O)N[C@H]1C[C@@H](O)[C@@H](NCCN)NC(=O)[C@@H]2[C@@H](O)CCN2C(=O)[C@H]([C@H](O)CCN)NC(=O)[C@H]([C@H](O)[C@@H](O)c2ccc(O)cc2)NC(=O)[C@@H]2C[C@@H](O)CN2C(=O)[C@H]([C@@H](C)O)NC1=O [CASPOFUNGIN] | 0.5 µg/mL (≈ 0.457 µM) | 20% | – | 10% | > 64 µg/mL | 64 µg/mL (≈ 58.5 µM) | 0.25 µg/mL (≈ 0.229 µM) | inactive
